Source: PMC3756490 (Journal of medicinal chemistry, 2012)

Assays:
[1] = tested on: HIF transcriptional activity; assay: HIF-dependent luciferase reporter assay in LN229-V6R cells under hypoxia; format: cell-based, human; conditions: for inhibition of HIF-1 transcriptional activity (HRE-mediated luciferase) at 10 μM: one day
Procedure, shortened: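 LN229-V6R cells carry a stably integrated hypoxia/HIF-inducible luciferase reporter and were grown in DMEM with 10% serum. Cells were seeded at 3 × 10⁴ per well, held in normoxia (21% O₂, 5% CO₂) for 24 h, then given DMEM with 1% DMSO with or without test compound (2.5, 5.0, 10.0 μM). After 1 h at 37 °C, cells went to hypoxia (1% O₂) for 24 h. Cells were washed and lysed, and extract luminescence was read with luciferase substrate. Triplicates, expressed as % of untreated control.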

HIF-1α = HIF-1α protein levels in LN229-V6R cells under hypoxia by western blot; format: cell-based, human; conditions: 3-100 μM, hypoxia 24 hours
Procedure, shortened: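 LN229-V6R cells (2 × 10⁵) were seeded in 35 mm dishes and kept under normoxia for 24 h. Fresh DMEM with 1% DMSO and test compound (3, 6, 12, 25, 50 or 100 μM) was added, then 1 h at 37 °C in normoxia, then 24 h in hypoxia (1% O₂). Lysates in SDS loading buffer were run on a 4–12.5% gradient gel and blotted with anti-HIF-1α (1:500) and anti-β-actin (1:3,000), with HRP/ECL detection. Each blot was done at least twice.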

LogP7.4 measurement = format: physicochemical; conditions: pH 7.4; shake flask method (6a, 6g) or HPLC method (1, 6b-6f, 6h-6l)
Procedure, shortened: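 Shake-flask method (OECD 107): 1-octanol and 0.2 M phosphate buffer pH 7.4 were mutually presaturated by stirring for 24 h at room temperature. 1–2 mg test compound was partitioned between 2 mL each phase, in duplicate. The aqueous phase was quantified by HPLC at 254 nm against standard curves. HPLC method (OECD 117): C₁₈ column with methanol:water:triethylamine 70:30:0.1 at 2 mL/min, calibrated with the shake-flask compounds, aniline, benzene, toluene and chlorobenzene.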

[2] = metabolic stability in mouse liver homogenate; format: in vitro ADME; conditions: mouse liver homogenate in PBS (1:2 w/v), pH 7.4
Procedure, shortened: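 Test compound (20 μM) was incubated at 37 °C with shaking in fresh mouse liver homogenate in PBS pH 7.4 (1/2 w/v). At set times, samples were extracted with acetonitrile, dried and reconstituted in mobile phase. They were quantified by reverse-phase C₈ HPLC with photodiode-array detection, using α-naphthoflavone (2 μM) as internal standard and standard curves linear over 1–50 μM. Run in triplicate.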

[3] = tested on: LN229-Lux cells (constitutive luciferase reporter gene); assay: constitutive luciferase reporter control assay in LN229-Lux cells; format: cell-based, human; conditions: control for inhibition of luciferase per se
Procedure, shortened: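 LN229-Lux cells carry a constitutive luciferase reporter driven by a retroviral LTR promoter. They were grown in DMEM with 10% serum, seeded at 3 × 10⁴ per well and treated with test compound in 1% DMSO medium under normoxia. Lysates were read for luminescence with luciferase substrate. Values are % of untreated control extracts, in triplicates.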

| Compound | inhibition of HIF-1 transcriptional activity (HRE-mediated luciferase) at 10 μM [1] | logP7.4 (LogP7.4 measurement) | luciferase activity in LN229-Lux cells (constitutive reporter) [3] | also measured |
| --- | --- | --- | --- | --- |
| CC(C)CN(Cc1cc(O)c2c(c1)C=CC(C)(C)O2)S(=O)(=O)c1ccncc1 [Compound 6l, N-[(8-hydroxy-2,2-dimethyl-2H-chromen-6-yl)methyl]-N-(2-methylpropan-1-yl)pyridine-4-sulfonamide] | 60 ∼ 80% | 1.2 ∼ 1.3 |  | concentration from which HIF-1α levels decreased dose-dependently (HIF-1α): 25 µM; half-life at 20 μM [2]: 13 to 20 h |
| CC(C)CN(Cc1cc(O)c2c(c1)C=CC(C)(C)O2)S(=O)(=O)c1ccccn1 [Compound 6h, N-[(8-hydroxy-2,2-dimethyl-2H-chromen-6-yl)methyl]-N-(2-methylpropan-1-yl)pyridine-2-sulfonamide] |  | 1.2 ∼ 1.3 |  |  |
| CC(C)N(Cc1ccc2c(c1)C=CC(C)(C)O2)S(=O)(=O)c1ccccn1 [Compound 6a, N-[(2,2-dimethyl-2H-chromen-6-yl)methyl]-N-(propan-2-yl)pyridine-2-sulfonamide] | completely |  |  |  |
| COc1cc(CN(C(C)C)S(=O)(=O)c2ccccn2)cc2c1OC(C)(C)C=C2 [Compound 6g, N-[(8-methoxy-2,2-dimethyl-2H-chromen-6-yl)methyl]-N-(propan-2-yl)pyridine-2-sulfonamide] | 60 ∼ 80% | 1.2 ∼ 1.3 |  |  |
| COc1ccc(S(=O)(=O)N(Cc2ccc3c(c2)C=CC(C)(C)O3)c2ccccc2)cc1OC [Compound 1, 3,4-dimethoxy-N-[(2,2-dimethyl-2H-chromene-6-yl)methyl]-N-phenylbenzenesulfonamide] |  |  | reduced luciferase activity only in LN229-V6R cells under hypoxia |  |
| CO[C@H]1/C=C\C=C(/C)C(=O)NC2=CC(=O)C(NCCN(C)C)=C(C[C@@H](C)C[C@H](OC)[C@H](O)[C@@H](C)/C=C(\C)[C@@H]1OC(N)=O)C2=O [Compound 17-DMAG, reference compound] |  |  | inhibited both reporter cell lines | luciferase activity in LN229-V6R cells (qualitative) [1]: inhibited both reporter cell lines |
